Calls of active or inactive are those of the source. The calls are words filed in the database; no cut-off is given here.
Columns and labels:
Mus musculus [1] = assay: Anticonvulsant activity in CF1 albino mouse assessed as inhibition of subcutaneous pentylenetetrazole-induced seizures at 30 mg/kg, ip after 0.5 hrs; type: functional, organism-based; parameters: dose 30 mg/kg
Outline: (§1)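 Adult male CF no. 1 albino mice (18-25 g) dosed ip with compound suspended in 0.5% methylcellulose (0.01 mL/g). Convulsant: pentylenetetrazol dissolved in 0.9% saline as a 0.85% solution for mice, given subcutaneously.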

Mus musculus [2] = assay: Anticonvulsant activity in CF1 albino mouse assessed as inhibition of subcutaneous pentylenetetrazole-induced seizures at 100 mg/kg, ip after 0.5 hrs; type: functional, organism-based; parameters: dose 100 mg/kg; outline: as §1
Mus musculus [3] = assay: Anticonvulsant activity in CF1 albino mouse assessed as inhibition of subcutaneous pentylenetetrazole-induced seizures at 300 mg/kg, ip after 0.5 hrs; type: functional, organism-based; parameters: dose 300 mg/kg; outline: as §1
Mus musculus [4] = assay: Anticonvulsant activity in CF1 albino mouse assessed as inhibition of subcutaneous pentylenetetrazole-induced seizures at 30 mg/kg, ip after 4 hrs; type: functional, organism-based; parameters: dose 30 mg/kg; outline: as §1
Mus musculus [5] = assay: Anticonvulsant activity in CF1 albino mouse assessed as inhibition of subcutaneous pentylenetetrazole-induced seizures at 100 mg/kg, ip after 4 hrs; type: functional, organism-based; parameters: dose 100 mg/kg; outline: as §1
Mus musculus [6] = assay: Teratogenic effect in SWV mouse assessed as resorptions at 325 mg/kg, ip administered on morning of day 8 of gestation; type: toxicity, organism-based; parameters: dose 325 mg/kg, route intraperitoneal; conditions: in vivo
Mus musculus [7] = assay: Teratogenic effect in SWV mouse assessed as resorptions at 164 mg/kg, ip administered on morning of day 8 of gestation; type: toxicity, organism-based; parameters: dose 164 mg/kg, route intraperitoneal; conditions: in vivo
Mus musculus [8] = assay: Teratogenic effect in SWV mouse assessed as resorptions at 805 mg/kg, ip administered on morning of day 8 of gestation; type: toxicity, organism-based; parameters: dose 805 mg/kg, route intraperitoneal; conditions: in vivo
Mus musculus [9] = assay: Teratogenic effect in SWV mouse assessed as resorptions at 537 mg/kg, ip administered on morning of day 8 of gestation; type: toxicity, organism-based; parameters: dose 537 mg/kg, route intraperitoneal; conditions: in vivo
Mus musculus [10] = assay: Teratogenic effect in SWV mouse assessed as fetuses with neural tube deffects at 325 mg/kg, ip administered on morning of day 8 of gestation; type: toxicity, organism-based; parameters: dose 325 mg/kg, route intraperitoneal; conditions: in vivo
Mus musculus [11] = assay: Teratogenic effect in SWV mouse assessed as fetuses with neural tube deffects at 164 mg/kg, ip administered on morning of day 8 of gestation; type: toxicity, organism-based; parameters: dose 164 mg/kg, route intraperitoneal; conditions: in vivo
Mus musculus [12] = assay: Teratogenic effect in SWV mouse assessed as fetuses with neural tube deffects at 537 mg/kg, ip administered on morning of day 8 of gestation; type: toxicity, organism-based; parameters: dose 537 mg/kg, route intraperitoneal; conditions: in vivo
Mus musculus [13] = assay: Teratogenic effect in SWV mouse assessed as live fetuses at 325 mg/kg, ip administered on morning of day 8 of gestation; type: toxicity, organism-based; parameters: dose 325 mg/kg, route intraperitoneal; conditions: in vivo
Mus musculus [14] = assay: Teratogenic effect in SWV mouse assessed as live fetuses at 164 mg/kg, ip administered on morning of day 8 of gestation; type: toxicity, organism-based; parameters: dose 164 mg/kg, route intraperitoneal; conditions: in vivo
Mus musculus [15] = assay: Teratogenic effect in SWV mouse assessed as live fetuses at 537 mg/kg, ip administered on morning of day 8 of gestation; type: toxicity, organism-based; parameters: dose 537 mg/kg, route intraperitoneal; conditions: in vivo
Mus musculus [16] = assay: Anticonvulsant activity in CF1 albino mouse assessed as inhibition of maximal electroshock-induced seizures at 30 mg/kg, ip after 0.5 hrs; type: functional, organism-based; parameters: dose 30 mg/kg
Outline: (§2)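 Test compounds suspended in 0.5% methylcellulose and given ip to adult male CF no. 1 albino mice (18-25 g) at 0.01 mL/g body weight before maximal electroshock challenge.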

Mus musculus [17] = assay: Anticonvulsant activity in CF1 albino mouse assessed as inhibition of maximal electroshock-induced seizures at 100 mg/kg, ip after 0.5 hrs; type: functional, organism-based; parameters: dose 100 mg/kg; outline: as §2
Mus musculus [18] = assay: Anticonvulsant activity in CF1 albino mouse assessed as inhibition of maximal electroshock-induced seizures at 300 mg/kg, ip after 0.5 hrs; type: functional, organism-based; parameters: dose 300 mg/kg; outline: as §2
Mus musculus [19] = assay: Anticonvulsant activity in CF1 albino mouse assessed as inhibition of maximal electroshock-induced seizures at 30 mg/kg, ip after 4 hrs; type: functional, organism-based; parameters: dose 30 mg/kg; outline: as §2
Mus musculus [20] = assay: Anticonvulsant activity in CF1 albino mouse assessed as inhibition of maximal electroshock-induced seizures at 300 mg/kg, ip after 4 hrs; type: functional, organism-based; parameters: dose 300 mg/kg; outline: as §2
Mus musculus [21] = assay: Anticonvulsant activity in CF1 albino mouse assessed as inhibition of subcutaneous pentylenetetrazole-induced seizures at 300 mg/kg, ip after 4 hrs; type: functional, organism-based; parameters: dose 300 mg/kg; outline: as §1
Mus musculus [22] = assay: Neurotoxicity in CF1 albino mouse assessed as motor impairment at 30 mg/kg, ip after 0.5 hrs; type: toxicity, organism-based; parameters: dose 30 mg/kg, route intraperitoneal; conditions: in vivo
Mus musculus [23] = assay: Neurotoxicity in CF1 albino mouse assessed as motor impairment at 100 mg/kg, ip after 0.5 hrs; type: toxicity, organism-based; parameters: dose 100 mg/kg, route intraperitoneal; conditions: in vivo
Mus musculus [24] = assay: Neurotoxicity in CF1 albino mouse assessed as motor impairment at 300 mg/kg, ip after 0.5 hrs; type: toxicity, organism-based; parameters: dose 300 mg/kg, route intraperitoneal; conditions: in vivo
Mus musculus [25] = assay: Neurotoxicity in CF1 albino mouse assessed as motor impairment at 30 mg/kg, ip after 4 hrs; type: toxicity, organism-based; parameters: dose 30 mg/kg, route intraperitoneal; conditions: in vivo
Mus musculus [26] = assay: Neurotoxicity in CF1 albino mouse assessed as motor impairment at 100 mg/kg, ip after 4 hrs; type: toxicity, organism-based; parameters: dose 100 mg/kg, route intraperitoneal; conditions: in vivo
Mus musculus [27] = assay: Neurotoxicity in CF1 albino mouse assessed as motor impairment at 300 mg/kg, ip after 4 hrs; type: toxicity, organism-based; parameters: dose 300 mg/kg, route intraperitoneal; conditions: in vivo
Rattus norvegicus [28] = assay: Neurotoxicity in Sprague-Dawley rat assessed as motor impairment at 30 mg/kg, po after 0.25 to 4 hrs; conditions: in vivo
Mus musculus [29] = assay: Teratogenic effect in SWV mouse assessed as resorptions at 562 mg/kg, ip administered on morning of day 8 of gestation; type: toxicity, organism-based; parameters: dose 562 mg/kg, route intraperitoneal; conditions: in vivo
Outline: (§3)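 SWV inbred mice: two-month-old nulligravid females mated overnight with males and checked for vaginal plugs next morning; gestation onset taken as 10 p.m. the previous night. On gestation day 8.5 each dam got one ip injection, 0.55–2.7 mmol/kg, in 25% aqueous Cremophor EL (vehicle controls dosed alike), 10 μL/g body weight. Litters and implants tallied; resorptions and live fetuses reported as counts with percentages.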

Mus musculus [30] = assay: Teratogenic effect in SWV mouse assessed as resorptions at 340 mg/kg, ip administered on morning of day 8 of gestation; type: toxicity, organism-based; parameters: dose 340 mg/kg, route intraperitoneal; conditions: in vivo; outline: as §3
Mus musculus [31] = assay: Teratogenic effect in SWV mouse assessed as resorptions at 172 mg/kg, ip administered on morning of day 8 of gestation; type: toxicity, organism-based; parameters: dose 172 mg/kg, route intraperitoneal; conditions: in vivo; outline: as §3
Mus musculus [32] = assay: Teratogenic effect in SWV mouse assessed as fetuses with neural tube deffects at 562 mg/kg, ip administered on morning of day 8 of gestation; type: toxicity, organism-based; parameters: dose 562 mg/kg, route intraperitoneal; conditions: in vivo
Outline: (§4)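 Two-month-old nulligravid SWV females were mated overnight and checked for vaginal plugs the next morning; gestation onset was set at 10 p.m. the previous night. On gestation day 8.5, each dam received a single ip injection (0.55-2.7 mmol/kg range) or vehicle (25% aqueous Cremophor EL) at 10 μL/g body weight. Litters were scored for implants, resorptions, live and dead fetuses, and fetuses with neural tube defects.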

Mus musculus [33] = assay: Teratogenic effect in SWV mouse assessed as fetuses with neural tube deffects at 340 mg/kg, ip administered on morning of day 8 of gestation; type: toxicity, organism-based; parameters: dose 340 mg/kg, route intraperitoneal; conditions: in vivo; outline: as §4
Mus musculus [34] = assay: Teratogenic effect in SWV mouse assessed as fetuses with neural tube deffects at 172 mg/kg, ip administered on morning of day 8 of gestation; type: toxicity, organism-based; parameters: dose 172 mg/kg, route intraperitoneal; conditions: in vivo; outline: as §4
Mus musculus [35] = assay: Teratogenic effect in SWV mouse assessed as live fetuses at 562 mg/kg, ip administered on morning of day 8 of gestation; type: toxicity, organism-based; parameters: dose 562 mg/kg, route intraperitoneal; conditions: in vivo; outline: as §3
Mus musculus [36] = assay: Teratogenic effect in SWV mouse assessed as live fetuses at 340 mg/kg, ip administered on morning of day 8 of gestation; type: toxicity, organism-based; parameters: dose 340 mg/kg, route intraperitoneal; conditions: in vivo; outline: as §3
Mus musculus [37] = assay: Teratogenic effect in SWV mouse assessed as live fetuses at 172 mg/kg, ip administered on morning of day 8 of gestation; type: toxicity, organism-based; parameters: dose 172 mg/kg, route intraperitoneal; conditions: in vivo; outline: as §4
Rattus norvegicus [38] = organism: Rattus norvegicus; assay: Protective index, ratio of TD50 for rat to ED50 for maximal electroshock-induced rat seizure model
Rattus norvegicus [39] = assay: Anticonvulsant activity in po dosed rat assessed as inhibition of maximal electroshock-induced seizures
Rattus norvegicus [40] = assay: Anticonvulsant activity in Sprague-Dawley rat assessed as inhibition of maximal electroshock-induced seizures at 30 mg/kg, po after 15 mins

Compound	Activity (Mus musculus [1])	Activity (Mus musculus [2])	Activity (Mus musculus [3])	Activity (Mus musculus [4])	Activity (Mus musculus [5])	Activity (Mus musculus [16])	Activity (Mus musculus [18])	Activity (Mus musculus [19])	Activity (Mus musculus [20])	Activity (Mus musculus [21])	Activity (Mus musculus [22])	Activity (Mus musculus [23])	Activity (Mus musculus [24])	Activity (Mus musculus [25])	Activity (Mus musculus [26])	Activity (Mus musculus [27])	Activity (Rattus norvegicus [28])	other results
CCC(CC(C)C)C(=O)Nc1ccc(S(N)(=O)=O)cc1 (configuration not stated)	inactive	inactive	inactive	inactive	inactive	inactive	inactive	inactive	Active	inactive	Non-toxic	Non-toxic	Non-toxic	Non-toxic	Non-toxic	Non-toxic	Non-toxic	Activity (Mus musculus [6]): 49.6%; Activity (Mus musculus [7]): 6.6%; Activity (Mus musculus [8]): 100%; Activity (Mus musculus [9]): 96.2%; Activity (Mus musculus [10]): 22.7%; Activity (Mus musculus [11]): 0.9%; Activity (Mus musculus [12]): 50%; Activity (Mus musculus [13]): 50.4%; Activity (Mus musculus [14]): 95.4%; Activity (Mus musculus [15]): 3.8%; Activity (Mus musculus [17]): inactive
CCCC(C(=O)Nc1ccc(S(N)(=O)=O)cc1)C(C)CC (configuration not stated)	inactive	inactive	inactive	inactive	inactive	inactive	Active	inactive	Active	inactive	Non-toxic	Non-toxic	Non-toxic	Non-toxic	Non-toxic	Non-toxic	Non-toxic	Activity (Mus musculus [29]): 50%; Activity (Mus musculus [30]): 33.3%; Activity (Mus musculus [31]): 12%; Activity (Mus musculus [32]): 7.1%; Activity (Mus musculus [33]): 5%; Activity (Mus musculus [34]): 7.8%; Activity (Mus musculus [35]): 50%; Activity (Mus musculus [36]): 66.7%; Activity (Mus musculus [37]): 88%; Ratio TD50/ED50 (Rattus norvegicus [38]): >13.9; ED50 (Rattus norvegicus [39]): 35.8 mg/kg; Activity (Rattus norvegicus [40]): inactive

Reference: ChEMBL document CHEMBL1155468, “Syntheses and evaluation of anticonvulsant profile and teratogenicity of novel amide derivatives of branched aliphatic carboxylic acids with 4-aminobenzensulfonamide” (J Med Chem, 2010)
